# Activity calls are given as the source filed them. No cut-off for these calls is given here.
# Columns and labels:
# [1] = test system: Enterococcus faecalis; assay: Antimicrobial activity against Enterococcus faecalis ATCC 29212 at 64 ug/ml by broth microdilution assay; type: functional, organism-based
# Outline: (§1)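 Broth microdilution susceptibility testing following NCCLS approved standards: M27-A (yeast method) and M7-A4. Each compound was tested at a single concentration of 64 μg/ml for growth inhibition of the listed strains: S. maltophilia ATCC 13637, M. luteus Presque Isle 456, S. aureus ATCC 29213, E. coli ATCC 25922, E. cloacae ATCC 13047, E. faecalis ATCC 29212, C. albicans ATCC 90028 and C. neoformans ATCC 90112.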
# [2] = test system: Cryptococcus neoformans; assay: Antimicrobial activity against Cryptococcus neoformans ATCC 90112 at 64 ug/ml by broth microdilution assay; type: functional, organism-based; outline: as §1
# [3] = test system: Staphylococcus aureus; assay: Antimicrobial activity against Staphylococcus aureus ATCC 29213 at 64 ug/ml by broth microdilution assay; type: functional, organism-based; outline: as §1
# [4] = test system: Escherichia coli; assay: Antimicrobial activity against Escherichia coli ATCC 25922 at 64 ug/ml by broth microdilution assay; type: functional, organism-based; outline: as §1
# [5] = test system: Stenotrophomonas maltophilia; assay: Antimicrobial activity against Stenotrophomonas maltophilia ATCC 13637 at 64 ug/ml by broth microdilution assay; type: functional, organism-based; outline: as §1
# [6] = test system: Micrococcus luteus; assay: Antimicrobial activity against Micrococcus luteus Presque Isle 456 at 64 ug/ml by broth microdilution assay; type: functional, organism-based; outline: as §1
# [7] = test system: Enterobacter cloacae; assay: Antimicrobial activity against Enterobacter cloacae ATCC 13047 at 64 ug/ml by broth microdilution assay; type: functional, organism-based; outline: as §1
# [8] = test system: Candida albicans; assay: Antimicrobial activity against Candida albicans ATCC 90028 at 64 ug/ml by broth microdilution assay; type: functional, organism-based; outline: as §1
# [9] = test system: P388; assay: Antitumor activity against mouse P388 cells after 48 hrs by Sulforhodamine B; type: functional; conditions: P388, 48 h, read-out: ED50 (the source's name)
Compound,Activity [1],Activity [2],Activity [3],Activity [4],Activity [5],Activity [6],Activity [7],Activity [8],EC50 [9] [µg/mL]
CC1(C)C[C@H]2[C@H](O)C(CO)=C3[C@H](O)C[C@]3(C)[C@H]2C1,inactive,inactive,inactive,inactive,inactive,inactive,inactive,inactive,–
C/C(C=O)=C1/CC[C@@]1(C)[C@@H]1C[C@](C)(CO)C[C@H]1O,inactive,inactive,inactive,inactive,inactive,inactive,inactive,inactive,5.3
C=C1[C@H](O)[C@H]2C[C@](C)(CO)CC2=C(C)C12CC2,inactive,inactive,inactive,inactive,inactive,inactive,inactive,inactive,–
